# Experiments:
# [1] = biological target: Mitogen-activated protein kinase kinase kinase 9 (Homo sapiens) (UniProt P80192); assay: Binding affinity to wild-type human partial length MLK1 (V88 to W426 residues) expressed in Escherichia coli BL21 at 1 uM by Kinomescan method relative to control
# [2] = system: Phosphatidylinositol 4,5-bisphosphate 3-kinase catalytic subunit alpha isoform (Homo sapiens), P42336 [E542K]; assay: Binding affinity to human partial length PIK3CA E542K mutant (R108 to N1068 residues) expressed in HEK293 cells at 1 uM by Kinomescan method relative to control; assay type: cell-based
# [3] = biological target: Serine/threonine-protein kinase ICK (Homo sapiens) (UniProt Q9UPZ9); assay: Binding affinity to wild-type human partial length ICK (M1 to P314 residues) expressed in HEK293 cells at 1 uM by Kinomescan method relative to control; assay type: cell-based
# [4] = biological target: Mitogen-activated protein kinase kinase kinase 7 (Homo sapiens) (UniProt O43318); assay: Binding affinity to wild-type human partial length TAK1 (M1 to Q303 residues) expressed in HEK293 cells at 1 uM by Kinomescan method relative to control; assay type: cell-based
# [5] = biological target: Serine/threonine-protein kinase B-raf (Homo sapiens) (UniProt P15056); assay: Binding affinity to wild-type human partial length BRAF (S429 to E741 residues) expressed in HEK293 cells at 1 uM by Kinomescan method relative to control; assay type: cell-based
# [6] = biological target: Proto-oncogene tyrosine-protein kinase ROS (Homo sapiens) (UniProt P08922); assay: Binding affinity to wild-type human partial length ROS1 (A1921 to N2240 residues) expressed in Escherichia coli BL21 at 1 uM by Kinomescan method relative to control
# [7] = biological target: Serine/threonine-protein kinase RIO3 (Homo sapiens) (UniProt O14730); assay: Binding affinity to wild-type human full length RIOK3 (M1 to E519 residues) expressed in Escherichia coli BL21 at 1 uM by Kinomescan method relative to control
# Method in brief: (§1)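 Kinome-wide competition binding panel run by an outside provider, with each compound tested at a single concentration. Activity is read against the kinase panel.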
# [8] = biological target: Serine/threonine-protein kinase MARK2 (Homo sapiens) (UniProt Q7KZI7); assay: Binding affinity to wild-type human partial length MARK2 (M1 to R450 residues) expressed in Escherichia coli BL21 at 1 uM by Kinomescan method relative to control
# [9] = biological target: Cyclin-dependent kinase 11B (Homo sapiens) (UniProt P21127); assay: Binding affinity to wild-type human partial length CDK11 (M1 to N360 residues) expressed in Escherichia coli BL21 assessed as residual activity at 1000 nM after 1 hr by Kinomescan method relative to control
# [10] = biological target: Tyrosine-protein kinase Tec (Homo sapiens) (UniProt P42680); assay: Binding affinity to wild-type human partial length TEC (L341 to D620 residues) expressed in Escherichia coli BL21 at 1 uM by Kinomescan method relative to control
# [11] = biological target: Serine/threonine-protein kinase/endoribonuclease IRE1 (Homo sapiens) (UniProt O75460); assay: Binding affinity to wild-type human partial length ERN1 (S551 to E852 residues) expressed in HEK293 cells at 1 uM by Kinomescan method relative to control; assay type: cell-based
# [12] = biological target: Receptor-interacting serine/threonine-protein kinase 2 (Homo sapiens) (UniProt O43353); assay: Binding affinity to wild-type human partial length RIPK2 (M1 to K310 residues) expressed in Escherichia coli BL21 at 1 uM by Kinomescan method relative to control
# [13] = biological target: Cyclin-dependent kinase 17 (Homo sapiens) (UniProt Q00537); assay: Binding affinity to wild-type human full length PCTK2 (M1 to F523 residues) expressed in Escherichia coli BL21 at 1 uM by Kinomescan method relative to control; method in brief: as §1
# [14] = biological target: STE20/SPS1-related proline-alanine-rich protein kinase (Homo sapiens) (UniProt Q9UEW8); assay: Binding affinity to wild-type human partial length STK39 (P43 to I357 residues) expressed in HEK293 cells at 1 uM by Kinomescan method relative to control; assay type: cell-based
# [15] = biological target: Mitogen-activated protein kinase kinase kinase 19 (Homo sapiens) (UniProt Q56UN5); assay: Binding affinity to wild-type human partial length YSK4 (T1019 to H1328 residues) expressed in HEK293 cells at 1 uM by Kinomescan method relative to control; assay type: cell-based
# [16] = system: Mast/stem cell growth factor receptor Kit (Homo sapiens), P10721 [V559D]; assay: Binding affinity to human partial length KIT V559D mutant (Y545 to D952 residues) expressed in Escherichia coli BL21 at 1 uM by Kinomescan method relative to control
# [17] = biological target: Tyrosine-protein kinase HCK (Homo sapiens) (UniProt P08631); assay: Binding affinity to wild-type human full length HCK (M22 to P526 residues) expressed in Escherichia coli BL21 at 1 uM by Kinomescan method relative to control
# Method in brief: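 Run as one kinome-wide competition binding panel with each compound at a single fixed concentration. Results were plotted as a kinome-wide selectivity map.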
# [18] = biological target: Serine/threonine-protein kinase 25 (Homo sapiens) (UniProt O00506); assay: Binding affinity to wild-type human partial length YSK1 (V14 to H295 residues) expressed in Escherichia coli BL21 at 1 uM by Kinomescan method relative to control
# [19] = biological target: Cyclin-dependent kinase-like 5 (Homo sapiens) (UniProt O76039); assay: Binding affinity to wild-type human partial length CDKL5 (M1 to S337 residues) expressed in HEK293 cells at 1 uM by Kinomescan method relative to control; assay type: cell-based
# [20] = system: Epidermal growth factor receptor (Homo sapiens), P00533 [L858R,T790M]; assay: Binding affinity to human partial length EGFR L858R/T790M double mutant (R669 to V1011 residues) expressed in HEK293 cells at 1 uM by Kinomescan method relative to control; assay type: cell-based
# [21] = biological target: Dual specificity protein kinase CLK2 (Homo sapiens) (UniProt P49760); assay: Binding affinity to wild-type human partial length CLK2 (D144 to R498 residues) expressed in Escherichia coli BL21 at 1 uM by Kinomescan method relative to control
# [22] = biological target: Serine/threonine-protein kinase DCLK3 (Homo sapiens) (UniProt Q9C098); assay: Binding affinity to wild-type human partial length DCAMKL3 (E140 to V628 residues) expressed in Escherichia coli BL21 at 1 uM by Kinomescan method relative to control
# [23] = biological target: Death-associated protein kinase 1 (Homo sapiens) (UniProt P53355); assay: Binding affinity to wild-type human partial length DAPK1 (M1 to F296 residues) expressed in Escherichia coli BL21 at 1 uM by Kinomescan method relative to control
# [24] = biological target: Tyrosine-protein kinase Yes (Homo sapiens) (UniProt P07947); assay: Binding affinity to wild-type human partial length YES (T257 to L543 residues) expressed in Escherichia coli BL21 at 1 uM by Kinomescan method relative to control
# [25] = biological target: Calcium/calmodulin-dependent protein kinase type 1D (Homo sapiens) (UniProt Q8IU85); assay: Binding affinity to wild-type human partial length CAMK1D (M1 to K299 residues) expressed in Escherichia coli BL21 at 1 uM by Kinomescan method relative to control
# Chain of Mitogen-activated protein kinase kinase kinase 7 (Homo sapiens) (O43318 whole entry, the tested form may be a part): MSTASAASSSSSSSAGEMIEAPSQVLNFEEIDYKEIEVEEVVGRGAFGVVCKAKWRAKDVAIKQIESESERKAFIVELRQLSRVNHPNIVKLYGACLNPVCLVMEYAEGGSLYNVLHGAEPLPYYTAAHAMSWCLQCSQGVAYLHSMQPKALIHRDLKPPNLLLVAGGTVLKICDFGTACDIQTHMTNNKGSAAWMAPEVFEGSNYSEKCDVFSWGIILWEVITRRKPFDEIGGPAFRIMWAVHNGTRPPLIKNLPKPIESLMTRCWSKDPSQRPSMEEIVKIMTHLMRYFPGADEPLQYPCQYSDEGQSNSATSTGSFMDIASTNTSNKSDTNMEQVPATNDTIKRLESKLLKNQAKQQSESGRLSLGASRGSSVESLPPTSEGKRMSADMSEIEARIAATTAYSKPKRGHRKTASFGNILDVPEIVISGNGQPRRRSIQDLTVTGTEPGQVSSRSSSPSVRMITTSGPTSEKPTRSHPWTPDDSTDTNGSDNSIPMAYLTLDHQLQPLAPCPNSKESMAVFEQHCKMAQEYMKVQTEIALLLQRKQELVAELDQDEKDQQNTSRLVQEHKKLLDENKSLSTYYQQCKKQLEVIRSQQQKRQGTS
# Chain of Serine/threonine-protein kinase/endoribonuclease IRE1 (Homo sapiens) (O75460 19-977 limits assumed): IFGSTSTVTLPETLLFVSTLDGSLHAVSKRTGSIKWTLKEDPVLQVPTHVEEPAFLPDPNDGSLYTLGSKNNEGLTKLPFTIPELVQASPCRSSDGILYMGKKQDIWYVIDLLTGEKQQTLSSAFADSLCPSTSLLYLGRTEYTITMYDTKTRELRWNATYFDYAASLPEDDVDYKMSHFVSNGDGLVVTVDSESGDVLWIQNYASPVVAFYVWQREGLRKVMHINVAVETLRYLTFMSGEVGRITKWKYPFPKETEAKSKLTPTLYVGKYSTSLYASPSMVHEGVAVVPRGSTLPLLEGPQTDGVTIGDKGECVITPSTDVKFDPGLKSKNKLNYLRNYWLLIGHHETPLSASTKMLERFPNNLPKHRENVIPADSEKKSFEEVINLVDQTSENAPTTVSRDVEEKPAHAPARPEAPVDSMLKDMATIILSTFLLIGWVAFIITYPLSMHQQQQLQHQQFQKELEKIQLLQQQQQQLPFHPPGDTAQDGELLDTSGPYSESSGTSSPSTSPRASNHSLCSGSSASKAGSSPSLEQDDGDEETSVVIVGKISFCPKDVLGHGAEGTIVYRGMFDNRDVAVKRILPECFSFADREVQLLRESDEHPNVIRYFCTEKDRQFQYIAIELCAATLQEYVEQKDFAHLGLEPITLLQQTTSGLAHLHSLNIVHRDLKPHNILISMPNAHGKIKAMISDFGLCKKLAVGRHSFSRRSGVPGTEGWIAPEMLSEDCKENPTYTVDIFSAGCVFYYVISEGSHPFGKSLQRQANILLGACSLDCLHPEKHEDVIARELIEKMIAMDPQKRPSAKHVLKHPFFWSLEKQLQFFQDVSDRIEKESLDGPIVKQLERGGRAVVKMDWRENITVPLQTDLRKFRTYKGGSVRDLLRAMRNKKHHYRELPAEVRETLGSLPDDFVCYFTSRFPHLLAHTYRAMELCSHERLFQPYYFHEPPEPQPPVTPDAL
# Chain of Serine/threonine-protein kinase 25 (Homo sapiens) (O00506 whole entry, looked up, the tested form may be a part): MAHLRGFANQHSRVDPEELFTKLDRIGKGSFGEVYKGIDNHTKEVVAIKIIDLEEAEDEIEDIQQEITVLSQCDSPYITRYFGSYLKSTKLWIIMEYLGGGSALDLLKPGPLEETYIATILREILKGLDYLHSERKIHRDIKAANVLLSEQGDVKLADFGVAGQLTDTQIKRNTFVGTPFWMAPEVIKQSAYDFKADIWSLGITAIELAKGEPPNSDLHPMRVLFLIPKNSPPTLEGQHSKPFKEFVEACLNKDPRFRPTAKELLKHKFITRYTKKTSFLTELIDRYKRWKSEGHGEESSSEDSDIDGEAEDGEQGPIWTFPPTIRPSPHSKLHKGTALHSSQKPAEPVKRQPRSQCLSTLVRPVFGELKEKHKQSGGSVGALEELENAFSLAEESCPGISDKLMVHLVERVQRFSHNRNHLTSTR
# Chain of Mast/stem cell growth factor receptor Kit (Homo sapiens), P10721 [V559D] (P10721 whole entry V559D, the tested form may be a part): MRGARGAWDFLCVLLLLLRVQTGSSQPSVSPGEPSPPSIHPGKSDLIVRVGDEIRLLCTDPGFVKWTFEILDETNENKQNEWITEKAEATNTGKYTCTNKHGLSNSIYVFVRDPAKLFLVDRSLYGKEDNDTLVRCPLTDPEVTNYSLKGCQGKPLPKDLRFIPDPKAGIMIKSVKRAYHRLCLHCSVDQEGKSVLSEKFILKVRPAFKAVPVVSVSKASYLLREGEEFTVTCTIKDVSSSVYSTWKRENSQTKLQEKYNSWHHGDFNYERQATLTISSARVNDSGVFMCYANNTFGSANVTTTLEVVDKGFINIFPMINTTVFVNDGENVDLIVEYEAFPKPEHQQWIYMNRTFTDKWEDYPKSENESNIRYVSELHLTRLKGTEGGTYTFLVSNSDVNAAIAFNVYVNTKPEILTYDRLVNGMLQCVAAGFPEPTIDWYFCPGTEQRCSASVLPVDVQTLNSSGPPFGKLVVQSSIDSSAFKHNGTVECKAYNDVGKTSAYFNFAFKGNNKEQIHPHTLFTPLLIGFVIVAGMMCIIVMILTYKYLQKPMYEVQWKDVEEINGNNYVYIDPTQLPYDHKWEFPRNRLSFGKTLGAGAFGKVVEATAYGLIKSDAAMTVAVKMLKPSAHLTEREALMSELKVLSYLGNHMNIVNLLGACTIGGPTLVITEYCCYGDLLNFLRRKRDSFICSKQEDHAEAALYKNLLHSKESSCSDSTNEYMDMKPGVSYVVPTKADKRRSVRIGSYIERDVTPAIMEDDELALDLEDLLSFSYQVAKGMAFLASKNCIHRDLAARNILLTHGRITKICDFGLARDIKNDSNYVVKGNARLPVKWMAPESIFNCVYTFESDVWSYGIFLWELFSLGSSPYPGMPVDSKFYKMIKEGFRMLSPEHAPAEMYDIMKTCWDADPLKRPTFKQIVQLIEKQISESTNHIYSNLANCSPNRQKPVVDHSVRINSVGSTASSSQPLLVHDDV
# Chain of Cyclin-dependent kinase 11B (Homo sapiens) (P21127 whole entry, the tested form may be a part): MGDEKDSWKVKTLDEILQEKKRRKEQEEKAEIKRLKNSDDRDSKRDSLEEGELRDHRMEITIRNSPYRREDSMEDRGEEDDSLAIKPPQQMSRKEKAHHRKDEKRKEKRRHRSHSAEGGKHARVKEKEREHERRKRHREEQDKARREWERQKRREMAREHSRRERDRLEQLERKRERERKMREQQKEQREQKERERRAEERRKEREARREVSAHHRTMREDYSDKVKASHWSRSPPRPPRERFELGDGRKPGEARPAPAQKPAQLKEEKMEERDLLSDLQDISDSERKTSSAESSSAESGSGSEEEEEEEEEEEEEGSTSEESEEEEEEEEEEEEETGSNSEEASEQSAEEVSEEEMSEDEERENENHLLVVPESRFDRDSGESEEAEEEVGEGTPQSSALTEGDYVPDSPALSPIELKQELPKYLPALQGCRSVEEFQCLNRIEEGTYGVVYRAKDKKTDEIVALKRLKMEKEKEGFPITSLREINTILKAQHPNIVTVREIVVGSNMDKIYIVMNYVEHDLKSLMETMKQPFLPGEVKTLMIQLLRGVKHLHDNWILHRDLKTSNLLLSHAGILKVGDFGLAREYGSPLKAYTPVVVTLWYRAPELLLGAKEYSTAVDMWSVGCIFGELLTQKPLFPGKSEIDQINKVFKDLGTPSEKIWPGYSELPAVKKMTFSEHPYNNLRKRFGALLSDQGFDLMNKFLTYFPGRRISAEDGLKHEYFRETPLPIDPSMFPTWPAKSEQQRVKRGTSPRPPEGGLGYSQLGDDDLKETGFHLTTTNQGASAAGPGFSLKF
# Chain of Dual specificity protein kinase CLK2 (Homo sapiens) (P49760 whole entry, looked up, the tested form may be a part): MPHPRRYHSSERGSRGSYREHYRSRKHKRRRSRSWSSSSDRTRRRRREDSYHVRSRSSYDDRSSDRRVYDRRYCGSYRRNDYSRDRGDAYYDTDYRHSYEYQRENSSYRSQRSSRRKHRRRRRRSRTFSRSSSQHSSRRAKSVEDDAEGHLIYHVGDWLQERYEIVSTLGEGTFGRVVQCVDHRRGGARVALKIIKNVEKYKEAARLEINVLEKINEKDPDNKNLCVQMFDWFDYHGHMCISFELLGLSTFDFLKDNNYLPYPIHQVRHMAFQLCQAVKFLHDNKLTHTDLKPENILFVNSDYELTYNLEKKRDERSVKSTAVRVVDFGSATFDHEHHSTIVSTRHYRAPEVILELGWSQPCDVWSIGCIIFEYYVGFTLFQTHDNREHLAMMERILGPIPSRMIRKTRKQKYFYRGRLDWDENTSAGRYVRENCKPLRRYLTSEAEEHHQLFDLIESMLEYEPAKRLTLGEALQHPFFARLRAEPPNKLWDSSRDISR
# Chain of Serine/threonine-protein kinase DCLK3 (Homo sapiens) (Q9C098 whole entry, the tested form may be a part): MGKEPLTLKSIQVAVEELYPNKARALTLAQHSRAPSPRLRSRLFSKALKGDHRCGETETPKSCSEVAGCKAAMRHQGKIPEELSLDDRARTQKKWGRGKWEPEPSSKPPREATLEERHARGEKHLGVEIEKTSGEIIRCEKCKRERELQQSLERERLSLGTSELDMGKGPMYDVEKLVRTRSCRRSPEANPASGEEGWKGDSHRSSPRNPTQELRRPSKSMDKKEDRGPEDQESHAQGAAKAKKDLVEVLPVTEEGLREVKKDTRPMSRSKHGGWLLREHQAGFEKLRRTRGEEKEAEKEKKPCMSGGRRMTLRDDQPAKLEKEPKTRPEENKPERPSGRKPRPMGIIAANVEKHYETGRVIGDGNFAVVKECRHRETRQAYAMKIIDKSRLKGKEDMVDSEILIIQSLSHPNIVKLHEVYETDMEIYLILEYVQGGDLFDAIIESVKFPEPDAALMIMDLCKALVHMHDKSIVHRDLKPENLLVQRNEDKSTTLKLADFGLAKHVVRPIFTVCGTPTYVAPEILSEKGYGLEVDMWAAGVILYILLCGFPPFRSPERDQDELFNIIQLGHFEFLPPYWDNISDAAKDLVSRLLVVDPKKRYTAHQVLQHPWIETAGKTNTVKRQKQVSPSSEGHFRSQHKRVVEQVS
smiles,measurement,setting,value
CCC(=O)Nc1ccc(C(=O)Nc2ccc(Nc3ncc4c(n3)N(C)c3ccc(C)cc3C(=O)N4C)cc2)cc1,Activity,[1],88%
same,Activity,[2],76%
same,Activity,[3],97%
same,Activity,[4],66%
same,Activity,[5],100%
same,Activity,[6],81%
same,Activity,[7],84%
same,Activity,[8],100%
same,Activity,[9],100%
same,Activity,[10],93%
same,Activity,[11],100%
same,Activity,[12],98%
same,Activity,[13],100%
same,Activity,[14],73%
same,Activity,[15],77%
same,Activity,[16],94%
same,Activity,[17],74%
same,Activity,[18],100%
same,Activity,[19],89%
same,Activity,[20],96%
same,Activity,[21],88%
same,Activity,[22],100%
same,Activity,[23],90%
same,Activity,[24],83%
same,Activity,[25],88%
C=CC(=O)Nc1ccc(C(=O)Nc2ccc(Nc3ncc4c(n3)N(C)c3ccc(C)cc3C(=O)N4C)cc2)cc1,Activity,[1],100%
same,Activity,[2],62%
same,Activity,[3],86%
same,Activity,[4],96%
same,Activity,[5],100%
same,Activity,[6],98%
same,Activity,[7],75%
same,Activity,[8],100%
same,Activity,[9],100%
same,Activity,[10],100%
same,Activity,[11],87%
same,Activity,[12],89%
same,Activity,[13],99%
same,Activity,[14],88%
same,Activity,[15],72%
same,Activity,[16],97%
same,Activity,[17],100%
same,Activity,[18],87%
same,Activity,[19],98%
same,Activity,[20],100%
same,Activity,[21],99%
same,Activity,[22],93%
same,Activity,[23],100%
same,Activity,[24],90%
same,Activity,[25],100%

# Reference: ChEMBL document CHEMBL4184148 (Bioorg Med Chem Lett, 2017)
